B1: Osa-1-4 twister ribozyme (parent)
chain: CCGCCUAACACUGCCAAUGCCGGUCCCAAGCCCGGAUAAAAGUGGAGGGGGCGG

Variants of: B1
Assay: self-cleavage, relative activity (ratio to wild type); higher = more cleavage; co-transcriptional
Summary of the method: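 In vitro transcription at 37 °C for 2 h allowed the twister ribozyme to cleave itself as it was made. Its 54-nucleotide Oryza sativa template had been synthesised with 97 % wild-type base and 1 % of each other base at the 48 positions downstream of the cleavage site. A template-switching oligonucleotide was used for reverse transcription, followed by PCR amplification and deep sequencing. Whether reads carried upstream sequence set the cleavage status, and relative activity is the fraction cleaved normalised to wild type.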

Row | Variant | self-cleavage
1 | A16C G45A | 0.17
2 | A16C G45U | 0.09
3 | A16C G45C | 0.05
4 | A16C A7C | 0.07
5 | A16C A7G | 0.17
6 | A16C A7U | 0.15
7 | A16C U24C | 0.17
8 | A16C U24G | 0.04
9 | A16C U24A | 0.11
10 | C15U C26U | 0.08
11 | C15U C26A | 0.01
12 | C15U C26G | 0.06
13 | A16C G35A | 0.61
14 | A16C G35C | 0.17
15 | A16C G35U | 0.64
16 | C15U G13C | 0.02
17 | C15U G13A | 0.05
18 | C15U G13U | 0.02
19 | A16C G34A | 0.44
20 | A16C G34C | 0.23
21 | A16C G34U | 0.34
22 | C15U C32G | 0.08
23 | C15U C32U | 0.06
24 | C15U C32A | 0.03

Row | Variant | self-cleavage
25 | C15U G19A | 1.03
26 | C15U G19U | 0.46
27 | C15U G19C | 0.12
28 | A16C C32U | 0.09
29 | A16C C32G | 0.12
30 | A16C C32A | 0.07
31 | A16G C25A | 0.24
32 | A16G C25G | 0.16
33 | A16G C25U | 0.94
34 | C15G G50U | 0.26
35 | A16C C20G | 0.12
36 | A16C C20A | 0.83
37 | A16C C20U | 0.93
38 | A16G A28U | 0.92
39 | A16G A28G | 0.6
40 | A16G A28C | 1
41 | A16G A46C | 0.15
42 | A16G A46G | 0.1
43 | A16G A46U | 0.11
44 | A16C A38C | 1.01
45 | A16C A38G | 0.96
46 | A16C A38U | 1.01
47 | A16C G49C | 0.05
48 | A16C G49A | 0.09

Row | Variant | self-cleavage
49 | A16C G49U | 0.08
50 | C15U G47C | 0.05
51 | C15U G47A | 0.06
52 | C15U G47U | 0.05
53 | C15U C20U | 0.54
54 | C15U C20G | 0.05
55 | C15U C20A | 0.45
56 | A16C G44C | 0.97
57 | A16C G44U | 0.94
58 | A16C G44A | 0.95
59 | C15U U12G | 0.1
60 | C15U U12C | 0.06
61 | C15U U12A | 0.11
62 | A16G A29C | 0.08
63 | A16G A29U | 0.27
64 | A16G A29G | 0.39
65 | C15G G53A | 0.13
66 | C15G G53U | 0.13
67 | C15G G53C | 0.05
68 | A16C C52A | 0.9
69 | A16C C52G | 0.96
70 | A16C C52U | 0.98
71 | A16G | 1.01
72 | A16C | 0.97

Row | Variant | self-cleavage
73 | C15G U12G | 0.15
74 | C15G U12C | 0.1
75 | C15G U12A | 0.13
76 | C15U G48U | 0.03
77 | C15U G48A | 0.05
78 | C15U G48C | 0.05
79 | A16C C25G | 0.1
80 | A16C C25U | 0.72
81 | A16C C25A | 0.08
82 | A16C C11U | 0.86
83 | A16C C11A | 0.58
84 | A16C C11G | 0.17
85 | A16G C32A | 0.08
86 | A16G C32U | 0.09
87 | A16G C32G | 0.19
88 | A16C G48A | 0.06
89 | A16C G48U | 0.06
90 | A16C G48C | 0.07
91 | A16C U43A | 0.7
92 | A16C U43C | 0.33
93 | A16C U43G | 0.16
94 | C15U C52A | 0.26
95 | C15U C52U | 0.48
96 | C15U C52G | 0.41

Row | Variant | self-cleavage
97 | A16C A40G | 0.54
98 | A16C A40U | 0.52
99 | A16C A40C | 0.07
100 | A16C C26A | 0.03
101 | A16C C26U | 0.76
102 | A16C C26G | 0.1
103 | A16C U37A | 0.84
104 | A16C U37C | 1.02
105 | A16C U37G | 0.96
106 | C15U G53A | 0.12
107 | C15U G53U | 0.1
108 | C15U G53C | 0.05
109 | A16C G47A | 0.14
110 | A16C G47U | 0.13
111 | A16C G47C | 0.05
112 | A16C A28C | 0.83
113 | A16C A28G | 0.16
114 | A16C A28U | 0.76
115 | C15U G44A | 0.08
116 | C15U G44C | 0.23
117 | C15U G44U | 0.16
118 | A16G C20U | 0.99
119 | A16G C20G | 0.19
120 | A16G C20A | 0.86

Row | Variant | self-cleavage
121 | A16G C21G | 0.12
122 | A16G C21A | 0.8
123 | A16G C21U | 0.98
124 | A16G A36G | 1.01
125 | A16G A36C | 0.86
126 | A16G A36U | 1.06
127 | C15U G54C | 0.14
128 | C15U G54U | 0.43
129 | C15U G54A | 0.16
130 | A16C C15A | 0.39
131 | A16C C15U | 0.62
132 | A16C C15G | 0.54
133 | A16C G30C | 0.05
134 | A16C G30U | 0.04
135 | A16C G30A | 0.04
136 | C15U G23C | 0.03
137 | C15U G23U | 0.03
138 | C15U G23A | 0.06
139 | C15U U24G | 0.03
140 | C15U U24C | 0.04
141 | C15U U24A | 0.04
142 | C15U C31U | 0.06
143 | C15U C31A | 0.03
144 | C15U C31G | 0.06

Row | Variant | self-cleavage
145 | A16G A38G | 0.97
146 | A16G A38U | 1.05
147 | A16G A38C | 0.98
148 | C15U U43G | 0.12
149 | C15U U43A | 0.16
150 | C15U U43C | 0.09
151 | C15G G54C | 0.16
152 | C15G G54A | 0.19
153 | C15G G54U | 0.35
154 | A16G C15A | 0.61
155 | A16G C15U | 0.45
156 | A16G C15G | 0.78
157 | A16G C33G | 0.08
158 | A16G C33A | 0.26
159 | A16G C33U | 0.87
160 | A16C A46G | 0.06
161 | A16C A46C | 0.06
162 | A16C A46U | 0.07
163 | C15G U18C | 0.54
164 | C15G U18A | 0.48
165 | C15G U18G | 0.37
166 | A16C C31G | 0.1
167 | A16C C31A | 0.04
